Data published in ChEMBL document CHEMBL4732211, “Multifunctional agents based on benzoxazolone as promising therapeutic drugs for diabetic nephropathy” (Eur J Med Chem, 2021).
The source made the active and inactive calls. The rule behind the calls is not given here.

Columns and labels:
[1] = target: Aldo-keto reductase family 1 member B1 (Rattus norvegicus, UniProt P07943); assay: Inhibition of Wistar rat lens ALR2 assessed as reduction in NADPH oxidation using D,L-glyceraldehyde and NADPH as substrate preincubated for 10 mins followed by substrate addition and measured for 4 mins by spectrophotometric analysis; type: tissue-based
[2] = target: Aldo-keto reductase family 1 member A1 (Rattus norvegicus, UniProt P51635); assay: Inhibition of Wistar rat kidney ALR1 assessed as reduction in NADPH oxidation using sodium D-glucuronate and NADPH as substrate preincubated for 10 mins followed by substrate addition and measured for 4 mins by spectrophotometric analysis; type: tissue-based
[3] = species on record: Rattus norvegicus; assay: Selectivity index, ratio of IC50 for Wistar rat kidney ALR1 to IC50 for Wistar rat lens ALR2
Procedure, shortened: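 Aldose reductases (ALR2, ALR1) prepared from Wistar rats (200-250 g). NADPH loss followed at 340 nm for 4 min after substrate start, following 10 min preincubation. ALR2: pH 6.2 phosphate, 30 °C, NADPH 0.10 mM, D,L-glyceraldehyde 10 mM. ALR1: pH 7.2, 37 °C, NADPH 0.12 mM, D-glucuronate 20 mM. 0.5% DMSO; non-enzymatic rate subtracted. IC50 from log dose-response with ≥3 concentrations (20-80% inhibition), triplicate.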

[4] = target: Aldo-keto reductase family 1 member B1 (Rattus norvegicus) (UniProt P07943); assay: Noncompetitive inhibition of Wistar rat lens ALR2 at 0.025 mM using varying level of D,L-glyeraldehyde as substrate in presence of NADPH by double reciprocal plot analysis; type: tissue-based
Procedure, shortened: (§1)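 Rat ALR2 kinetics run under the assay conditions with inhibitor at 10 and 5 nM. Either D,L-glyceraldehyde varied (7.5-0.94 mM) with cofactor 0.025 mM, or NADPH varied (25-3.125) with glyceraldehyde 2.5 mM. Mode assigned from double-reciprocal plots.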

[5] = target: Aldo-keto reductase family 1 member B1 (Rattus norvegicus) (UniProt P07943); assay: Uncompetitive inhibition of Wistar rat lens ALR2 at 2.5 mM using D,L-glyeraldehyde as substrate in presence of varying levels of NADPH by double reciprocal plot analysis; type: tissue-based; procedure, shortened: as §1
[6] = Inhibition of polyol pathway in STZ-induced Kunming mouse model of diabetes assessed as decrease in sorbitol level in kidney cortex at 160 mg/kg, po administered daily via gavage for 8 weeks and measured at 6 hrs post-final drug dose by fluorospectrophotometric analysis; type: functional; conditions: 1344 h
[7] = test system: Mus musculus; assay: Antioxidant activity in STZ-induced diabetic Kunming mouse assessed as reduction in liver MDA level at 80 mg/kg, po administered daily via gavage for 8 weeks and measured at 6 hrs post-final drug dose relative to STZ-treated group; type: functional; conditions: 1344 h
[8] = test system: Mus musculus; assay: Antioxidant activity in STZ-induced diabetic Kunming mouse assessed as reduction in liver MDA level at 160 mg/kg, po administered daily via gavage for 8 weeks and measured at 6 hrs post-final drug dose relative to STZ-treated group; type: functional; conditions: 1344 h
[9] = test system: Mus musculus; assay: Antioxidant activity in STZ-induced diabetic Kunming mouse assessed as rise in liver MDA level at 160 mg/kg, po administered daily via gavage for 8 weeks and measured at 6 hrs post-final drug dose relative to normal group; type: functional
[10] = test system: Mus musculus; assay: Antioxidant activity in STZ-induced diabetic Kunming mouse assessed as increase in SOD level in kidney at 80 mg/kg, po administered daily via gavage for 8 weeks and measured at 6 hrs post-final drug dose; type: functional
[11] = test system: Mus musculus; assay: Antioxidant activity in STZ-induced diabetic Kunming mouse assessed as increase in GSH level in kidney at 80 mg/kg, po administered daily via gavage for 8 weeks and measured at 6 hrs post-final drug dose by microplate reader analysis; type: functional
[12] = test system: Mus musculus; assay: Antidiabetic activity in STZ-induced Kunming mouse model of diabetes assessed as reduction in blood glucose level at 160 mg/kg, po administered daily via gavage for 8 weeks and measured at week 2; type: functional; conditions: 336 h, time 2 weeks
[13] = test system: Mus musculus; assay: Antidiabetic activity in STZ-induced Kunming mouse model of diabetes assessed as reduction in blood glucose level at 160 mg/kg, po administered daily via gavage for 8 weeks and measured at week 4; type: functional; conditions: 672 h, time 4 weeks
[14] = test system: Mus musculus; assay: Antidiabetic activity in STZ-induced Kunming mouse model of diabetes assessed as reduction in blood glucose level at 160 mg/kg, po administered daily via gavage for 8 weeks and measured at week 6; type: functional; conditions: 1008 h, time 6 weeks
[15] = test system: Mus musculus; assay: Antidiabetic activity in STZ-induced Kunming mouse model of diabetes assessed as reduction in blood glucose level at 160 mg/kg, po administered daily via gavage for 8 weeks and measured at week 8; type: functional; conditions: 1344 h
[16] = test system: Mus musculus; assay: Antidiabetic activity in STZ-induced Kunming mouse model of diabetes assessed as reduction in blood glucose level at 80 mg/kg, po administered daily via gavage for 8 weeks and measured at week 2; type: functional; conditions: 336 h, time 2 weeks
[17] = test system: Mus musculus; assay: Antidiabetic activity in STZ-induced Kunming mouse model of diabetes assessed as reduction in blood glucose level at 80 mg/kg, po administered daily via gavage for 8 weeks and measured at week 4; type: functional; conditions: 672 h, time 4 weeks
[18] = test system: Mus musculus; assay: Reno-protective activity in STZ-induced Kunming mouse model of diabetes assessed as urinary total protein excretion at 80 mg/kg, po administered daily via gavage for 8 weeks and measured at week 4 relative to control; type: functional; conditions: time 4 weeks
[19] = test system: Mus musculus; assay: Reno-protective activity in STZ-induced Kunming mouse model of diabetes assessed as urinary total protein excretion at 160 mg/kg, po administered daily via gavage for 8 weeks and measured at week 6 relative to control; type: functional; conditions: time 6 weeks
[20] = test system: Mus musculus; assay: Reno-protective activity in STZ-induced Kunming mouse model of diabetes assessed as urinary total protein excretion at 80 mg/kg, po administered daily via gavage for 8 weeks and measured at week 8 relative to control; type: functional
[21] = test system: Mus musculus; assay: Reno-protective activity in STZ-induced Kunming mouse model of diabetes assessed as reduction in albumin to creatinine ratio at 80 mg/kg, po administered daily via gavage for 8 weeks; type: functional; conditions: 1344 h
[22] = test system: Mus musculus; assay: Reno-protective activity in STZ-induced Kunming mouse model of diabetes assessed as reduction in kidney lesions and appearance of normal structure at 80 to 160 mg/kg, po administered daily via gavage for 8 weeks by H and E staining based histological analysis; type: functional, organism-based; conditions: dose 80-160 mg/kg
[23] = test system: Mus musculus; assay: Reno-protective activity in STZ-induced Kunming mouse model of diabetes assessed as glomerular atrophy and inflammatory cell infiltration at 160 mg/kg, po administered daily via gavage for 8 weeks by H and E staining based histological analysis; type: functional, organism-based
[24] = test system: Mus musculus; assay: Antidiabetic activity in STZ-induced Kunming mouse model of diabetes assessed as reduction in blood glucose level at 80 mg/kg, po administered QD via gavage for 4 weeks and measured at week 2 to 4; type: functional, organism-based; conditions: time 2-4 weeks
[25] = test system: Mus musculus; assay: Antidiabetic activity in STZ-induced Kunming mouse model of diabetes assessed as reduction in blood glucose level at 80 to 160 mg/kg, po administered daily via gavage for 8 weeks and measured at 2 to 5 hrs post-last drug dose; type: functional, organism-based; conditions: dose 80-160 mg/kg
[26] = test system: HEK-293T; assay: Cytotoxicity against human HEK293T cells at 25 to 200 uM measured after 24 hrs by MTT assay; type: cell-based; conditions: dose 25-200 µM
Procedure, shortened: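 293T cells seeded at 1×10^5/well and exposed to 25, 50, 100 and 200 for 24 h at 37 °C; viability by MTT kit.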

[27] = test system: Mus musculus; assay: Antidiabetic activity in STZ-induced Kunming mouse model of diabetes assessed as improvement in glucose tolerance at 80 mg/kg, po QD administered via gavage and measured for 120 mins by intraperitoneal GTT

Chain of Aldo-keto reductase family 1 member A1 (P51635 whole entry, looked up): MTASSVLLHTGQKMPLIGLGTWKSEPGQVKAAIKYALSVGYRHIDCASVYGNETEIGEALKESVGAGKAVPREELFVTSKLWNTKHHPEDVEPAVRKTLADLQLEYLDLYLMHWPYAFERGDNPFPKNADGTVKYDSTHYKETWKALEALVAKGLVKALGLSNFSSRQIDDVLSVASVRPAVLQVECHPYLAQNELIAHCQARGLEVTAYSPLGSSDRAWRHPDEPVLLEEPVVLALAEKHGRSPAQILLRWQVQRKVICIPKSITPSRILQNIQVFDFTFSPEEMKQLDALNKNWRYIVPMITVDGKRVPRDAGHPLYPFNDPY

COc1cc(/C=C/c2cccc3c2oc(=O)n3CC(=O)O)ccc1O
IC50 [1]: 6.9 nM
IC50 [2]: 4900 nM
Ratio IC50 [3]: 710
inhibition [4]: Active
inhibition [5]: Active
inhibition in vivo at 160 mg/kg [6]: 18%
inhibition in vivo at 80 mg/kg [7]: 67%
inhibition in vivo at 160 mg/kg [8]: 45%
Activity [9]: 39%
Activity [10]: 177%
Activity [11]: 170%
inhibition in vivo at 160 mg/kg [12]: 35%
inhibition in vivo at 160 mg/kg [13]: 23%
inhibition in vivo at 160 mg/kg [14]: 19%
inhibition in vivo at 160 mg/kg [15]: 20%
inhibition in vivo at 80 mg/kg [16]: 18%
inhibition in vivo at 80 mg/kg [17]: 24%
Activity [18]: 78%
Activity [19]: 36%
Activity [20]: 53%
inhibition in vivo at 80 mg/kg [21]: 67%
Activity [22]: Active
Activity [23]: inactive
Activity [24]: Active
Activity [25]: Active
Activity [26]: Non-Toxic
Activity [27]: Active
